ChEMBL document CHEMBL1122773 (1984)
In brackets after ≈: the same amount, converted by molar mass.

Assays:
Mus musculus [1] = assay: Bioactivity in abscess, in Bacteroides fragilis infected mice following subcutaneous dose of 200 mg/kg after 15 mins of bleeding; type: functional
In short: (§1)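 On day 7 post-infection, groups of five mice were given a single 200 mg/kg subcutaneous dose and killed at set times. Blood was taken by cardiac puncture and abscesses were excised. Activity was measured by standard microbiological assay.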

[2] = In vitro antibacterial activity against the aerobic […] I(Strain UC no.41); type: functional
In short: (§2)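 Broth microdilution in brain/heart infusion broth with twofold drug dilutions. Inoculum was a standardized suspension giving 10⁵ viable cells/mL final. Plates were incubated 20 h at 37 °C. MIC (mcg/mL) = lowest concentration with no visible growth.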

Staphylococcus aureus [3] = assay: In vitro antibacterial activity against the aerobic Staphylococcus aureus (Strain UC no.6692); type: functional; in short: as §2
Pseudomonas aeruginosa = assay: In vitro antibacterial activity against the aerobic Pseudomonas aeruginosa (Strain UC no.95); type: functional; in short: as §2
Staphylococcus aureus [4] = assay: In vitro antibacterial activity against the aerobic Staphylococcus aureus (Strain UC no.76); type: functional; in short: as §2
Escherichia coli = assay: In vitro antibacterial activity against the aerobic Escherichia coli (Strain UC no.45); type: functional; in short: as §2
Staphylococcus aureus [5] = assay: In vitro antibacterial activity against the aerobic Staphylococcus aureus (Strain UC no.6686); type: functional; in short: as §2
Staphylococcus aureus [6] = assay: In vitro antibacterial activity against the aerobic Staphylococcus aureus (Strain UC no.746); type: functional; in short: as §2
[7] = In vitro antibacterial activity against the aerobic Salmonella schottmuelleri (Strain UC no.126); type: functional; in short: as §2
Mus musculus [8] = assay: Bioactivity in blood, in Bacteroides fragilis infected mice following subcutaneous dose of 200 mg/kg after 45 mins of bleeding; type: functional; in short: as §1
Staphylococcus aureus [9] = assay: In vitro antibacterial activity against the aerobic Staphylococcus aureus (Strain UC no.571); type: functional; in short: as §2
Mus musculus [10] = assay: Bioactivity in blood, in Bacteroides fragilis infected mice following subcutaneous dose of 200 mg/kg after 120 mins of bleeding; type: functional; in short: as §1
Staphylococcus aureus [11] = assay: In vitro antibacterial activity against the aerobic Staphylococcus aureus (Strain UC no.6688); type: functional; in short: as §2
Mus musculus [12] = assay: Bioactivity in abscess, in Bacteroides fragilis infected mice following subcutaneous dose of 200 mg/kg after 90 mins of bleeding; type: functional; in short: as §1
Proteus vulgaris = assay: In vitro antibacterial activity against the aerobic Proteus vulgaris (Strain UC no.93); type: functional; in short: as §2
Mus musculus [13] = assay: Bioactivity in blood, in Bacteroides fragilis infected mice following subcutaneous dose of 200 mg/kg after 60 mins of bleeding; type: functional; in short: as §1
Staphylococcus aureus [14] = assay: In vitro antibacterial activity against the aerobic Staphylococcus aureus (Strain UC no.6689); type: functional; in short: as §2
Mus musculus [15] = assay: Bioactivity in abscess, in Bacteroides fragilis infected mice following subcutaneous dose of 200 mg/kg after 45 mins of bleeding; type: functional; in short: as §1
Mus musculus [16] = assay: Bioactivity in abscess, in Bacteroides fragilis infected mice following subcutaneous dose of 200 mg/kg after 150 mins of bleeding; type: functional; in short: as §1
[17] = test system: Peptoniphilus asaccharolyticus; assay: In vitro antibacterial activity against the anaerobic Peptoccus aerogenes (Strain UC no.6319); type: functional
In short: (§3)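 Agar dilution with serial twofold drug dilutions in Schaedler broth mixed into molten Wilkens-Chalgren agar. Plates prereduced 3 h under 85% N2/10% H2/5% CO2. Strains grown 48 h on Schaedler agar, suspended to 0.5 McFarland, and 0.001 mL spotted by replicator. All steps done anaerobically. Incubation 48 h at 37 °C. MIC is the least drug inhibiting growth; a faint film or fewer than three colonies scored negative.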

Mus musculus [18] = assay: Bioactivity in blood, in Bacteroides fragilis infected mice following subcutaneous dose of 200 mg/kg after 90 mins of bleeding; type: functional; in short: as §1
Mus musculus [19] = assay: Bioactivity in blood, in Bacteroides fragilis infected mice following subcutaneous dose of 200 mg/kg after 360 mins of bleeding; type: functional; in short: as §1
Staphylococcus aureus [20] = assay: In vitro antibacterial activity against the aerobic Staphylococcus aureus (Strain UC no.6691); type: functional; in short: as §2
Staphylococcus aureus [21] = assay: In vitro antibacterial activity against the aerobic Staphylococcus aureus (Strain UC no.6696); type: functional; in short: as §2
Clostridium cadaveris = assay: In vitro antibacterial activity against the anaerobic Clostridium cadaveris (Strain UC no.6510); type: functional; in short: as §3
Mus musculus [22] = assay: Bioactivity in abscess, in Bacteroides fragilis infected mice following subcutaneous dose of 200 mg/kg after 120 mins of bleeding; type: functional; in short: as §1
Staphylococcus aureus [23] = assay: In vitro antibacterial activity for minimum inhibition concentration (MIC) required to inhibit growth of Staphylococcus aureus; type: functional
In short: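 Broth microdilution in brain/heart infusion broth, inoculated with a standardized suspension to a final 10^5 viable cells/mL. Incubation 20 h at 37 °C. MIC read as the lowest concentration preventing visible growth.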

Mus musculus [24] = assay: Bioactivity in blood, in Bacteroides fragilis infected mice following subcutaneous dose of 200 mg/kg after 15 mins of bleeding; type: functional; in short: as §1
Staphylococcus aureus [25] = assay: In vitro antibacterial activity against the aerobic Staphylococcus aureus (Strain UC no.6695); type: functional; in short: as §2
Streptococcus pyogenes = assay: In vitro antibacterial activity against the aerobic Streptococcus pyogenes (Strain UC no.152)
Staphylococcus aureus [26] = assay: In vitro antibacterial activity against the aerobic Staphylococcus aureus (Strain UC no.6693); type: functional; in short: as §2
Staphylococcus aureus [27] = assay: In vitro antibacterial activity against the aerobic Staphylococcus aureus (Strain UC no.6675); type: functional; in short: as §2
Staphylococcus aureus [28] = assay: In vitro antibacterial activity against the aerobic Staphylococcus aureus (Strain UC no.570); type: functional; in short: as §2
Clostridium tetani = assay: In vitro antibacterial activity against the anaerobic Clostridium tetani(Strain UC no.6521); type: functional
In short: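 Agar dilution under anaerobic conditions. Serial twofold drug dilutions in Schaedler broth were mixed with molten Wilkins-Chalgren agar. Plates were prereduced 3 h (85% N2, 10% H2, 5% CO2). Strains were grown 48 h on Schaedler agar, suspended to 0.5 McFarland, and 0.001 mL spotted by replicator. Incubation was anaerobic, 37 °C, 48 h.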

Cutibacterium acnes = assay: In vitro antibacterial activity against the anaerobic Propionibacterium acnes(Strain UC no.6575); type: functional; in short: as §3
[29] = In vitro antibacterial activity against the aerobic […] (Strain UC no.871); type: functional; in short: as §2
Mus musculus [30] = assay: Bioactivity in abscess, in Bacteroides fragilis infected mice following subcutaneous dose of 200 mg/kg after 30 mins of bleeding; type: functional; in short: as §1
Klebsiella pneumoniae = assay: In vitro antibacterial activity against the aerobic Klebsiella pneumoniae (Strain UC no.58); type: functional; in short: as §2
[31] = In vitro antibacterial activity against the aerobic […] (Strain UC no.153); type: functional; in short: as §2
Mus musculus [32] = assay: Bioactivity in blood, in Bacteroides fragilis infected mice following subcutaneous dose of 200 mg/kg after 150 mins of bleeding; type: functional; in short: as §1
Mus musculus [33] = assay: Bioactivity in blood, in Bacteroides fragilis infected mice following subcutaneous dose of 200 mg/kg after 30 mins of bleeding; type: functional; in short: as §1
Mus musculus [34] = assay: Bioactivity in abscess, in Bacteroides fragilis infected mice following subcutaneous dose of 200 mg/kg after 360 mins of bleeding; type: functional; in short: as §1
Mus musculus [35] = assay: Bioactivity in abscess, in Bacteroides fragilis infected mice following subcutaneous dose of 200 mg/kg after 60 mins of bleeding; type: functional; in short: as §1
[36] = In vitro antibacterial activity against the aerobic […] III(Strain UC no.3213); type: functional; in short: as §2
Staphylococcus aureus [37] = assay: In vitro antibacterial activity against the aerobic Staphylococcus aureus (Strain UC no.6694); type: functional; in short: as §2

With `CC[C@@H]1CCN[C@H](C(=O)N[C@@H]([C@H]2O[C@H](SC)[C@H](O)[C@@H](O)[C@H]2O)[C@H](C)Cl)C1` [PIRLIMYCIN] the A (Mus musculus [1]) was 58 ug (g of abscess)-1, the MIC [2] was less than 0.012 µg/mL and the MIC (Staphylococcus aureus [3]) was greater than 25 µg/mL. The MIC (Pseudomonas aeruginosa) was greater than 25 µg/mL, the MIC (Staphylococcus aureus [4]) was 0.1 µg/mL (≈ 0.243 µM) and the MIC (Escherichia coli) was greater than 25 µg/mL. For the same compound, the MIC (Staphylococcus aureus [5]) was 0.2 µg/mL (≈ 0.487 µM), the MIC (Staphylococcus aureus [6]) was 0.05 µg/mL (≈ 0.122 µM) and the MIC [7] was greater than 25 µg/mL. For the same compound, the B (Mus musculus [8]) was 25 ug (g of abscess)-1, the MIC (Staphylococcus aureus [9]) was 0.78 µg/mL (≈ 1.9 µM) and the B (Mus musculus [10]) was 10 ug (g of abscess)-1. The MIC (Staphylococcus aureus [11]) was greater than 25 µg/mL, the A (Mus musculus [12]) was 31 ug (g of abscess)-1 and the MIC (Proteus vulgaris) was greater than 25 µg/mL. For the same compound, the B (Mus musculus [13]) was 20 ug (g of abscess)-1, the MIC (Staphylococcus aureus [14]) was 0.78 µg/mL (≈ 1.9 µM) and the A (Mus musculus [15]) was 32 ug (g of abscess)-1. For the same compound, the A (Mus musculus [16]) was 19 ug (g of abscess)-1, the MIC [17] was 0.06 µg/mL (≈ 0.146 µM) and the B (Mus musculus [18]) was 14 ug (g of abscess)-1. The B (Mus musculus [19]) was 4 ug (g of abscess)-1, the MIC (Staphylococcus aureus [20]) was 0.2 µg/mL (≈ 0.487 µM) and the MIC (Staphylococcus aureus [21]) was 0.39 µg/mL (≈ 0.949 µM). The MIC (Clostridium cadaveris) was 0.06 µg/mL (≈ 0.146 µM), the A (Mus musculus [22]) was 22 ug (g of abscess)-1 and the MIC (Staphylococcus aureus [23]) was 0.1 µg/mL (≈ 0.243 µM). For the same compound, the B (Mus musculus [24]) was 39 ug (g of abscess)-1, the MIC (Staphylococcus aureus [25]) was 0.39 µg/mL (≈ 0.949 µM) and the MIC (Streptococcus pyogenes) was less than 0.012 µg/mL. For the same compound, the MIC (Staphylococcus aureus [26]) was 0.78 µg/mL (≈ 1.9 µM), the MIC (Staphylococcus aureus [27]) was 0.39 µg/mL (≈ 0.949 µM) and the MIC (Staphylococcus aureus [28]) was 0.39 µg/mL (≈ 0.949 µM). The MIC (Clostridium tetani) was less than 0.03 µg/mL, the MIC (Cutibacterium acnes) was 0.06 µg/mL (≈ 0.146 µM) and the MIC [29] was less than 0.012 µg/mL. For the same compound, the A (Mus musculus [30]) was 48 ug (g of abscess)-1, the MIC (Klebsiella pneumoniae) was greater than 25 µg/mL and the MIC [31] was 0.05 µg/mL (≈ 0.122 µM). For the same compound, the B (Mus musculus [32]) was 8 ug (g of abscess)-1, the B (Mus musculus [33]) was 43 ug (g of abscess)-1 and the A (Mus musculus [34]) was 15 ug (g of abscess)-1. For the same compound, the A (Mus musculus [35]) was 31 ug (g of abscess)-1, the MIC [36] was less than 0.012 µg/mL and the MIC (Staphylococcus aureus [37]) was greater than 25 µg/mL.
